Assay results taken from ChEMBL document CHEMBL4049458, “Structure-Based Optimization of Thiophene[3,2-d]pyrimidine Derivatives as Potent HIV-1 Non-nucleoside Reverse Transcriptase Inhibitors with Improved Potency against Resistance-Associated Variants” (J Med Chem, 2017).

Tests used:
[1] = Cytotoxicity against human MT4 cells assessed as cell viability after 5 days by MTT assay; type: cell-based
[2] = Selectivity index, ratio of CC50 for human MT4 cells to EC50 for wild type HIV1 3B harboring reverse transcriptase infected in human MT4 cells; settings: MT4 cells
[3] = Selectivity index, ratio of CC50 for human MT4 cells to EC50 for reverse transcriptase F227L/V106A double mutant in human MT4 cells infected HIV1 3B; settings: MT4 cells
[4] = Selectivity index, ratio of CC50 for human MT4 cells to EC50 for reverse transcriptase K103N mutant in human MT4 cells infected HIV1 3B; settings: MT4 cells
[5] = Fold resistance, ratio of EC50 for reverse transcriptase E138K mutant in human MT4 cells infected HIV1 3B to EC50 for wild type HIV1 3B harboring reverse transcriptase infected in human MT4 cells; type: functional
Outline: (§1)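 MT-4 cells at 6 × 10^5 cells/mL were infected with WT HIV-1 IIIB or RT-mutant strains at 100−300 CCID50, with 5-fold serial compound dilutions in triplicate wells. After 5 days, viability was read by MTT reduction at 540 and 690 nm, using the median OD of three wells. […] Fold resistance is mutant EC50 divided by WT EC50.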

[6] = Selectivity index, ratio of CC50 for human MT4 cells to EC50 for reverse transcriptase Y181C mutant in human MT4 cells infected HIV1 3B; settings: MT4 cells
[7] = test system: Human immunodeficiency virus 1; experiment: Antiviral activity against wild type HIV1 3B harboring reverse transcriptase infected in human MT4 cells assessed as protection against virus induced cytotoxicity after 5 days by MTT assay; type: functional, cell-based; settings: Human immunodeficiency virus 1, 3B, MT4, 120 h
[8] = test system: Human immunodeficiency virus 2; experiment: Antiviral activity against HIV2 ROD harboring reverse transcriptase infected in human MT4 cells assessed as protection against virus induced cytotoxicity after 5 days by MTT assay; type: functional, cell-based; settings: Human immunodeficiency virus 2, ISOLATE ROD, MT4, 120 h
[9] = Selectivity index, ratio of CC50 for human MT4 cells to EC50 for reverse transcriptase E138K mutant in human MT4 cells infected HIV1 3B; settings: MT4 cells
[10] = Selectivity index, ratio of CC50 for human MT4 cells to EC50 for reverse transcriptase L100I mutant in human MT4 cells infected HIV1 3B; settings: MT4 cells
[11] = Selectivity index, ratio of CC50 for human MT4 cells to EC50 for HIV1 RES056 reverse transcriptase K103N/Y181C double mutant infected in human MT4 cells; settings: MT4 cells
[12] = Selectivity index, ratio of CC50 for human MT4 cells to EC50 for reverse transcriptase Y188L mutant in human MT4 cells infected HIV1 3B; settings: MT4 cells
[13] = Fold resistance, ratio of EC50 for reverse transcriptase K103N/Y181C double mutant in human MT4 cells infected HIV1 RES056 to EC50 for wild type HIV1 3B harboring reverse transcriptase infected in human MT4 cells; type: functional; outline: as §1
[14] = Fold resistance, ratio of EC50 for reverse transcriptase L100I mutant in human MT4 cells infected HIV1 3B to EC50 for wild type HIV1 3B harboring reverse transcriptase infected in human MT4 cells; type: functional; outline: as §1
[15] = Inhibition of recombinant wild type HIV1 3B reverse transcriptase infected in human MT4 cells assessed as decrease in biotin-dUTP incorporation after 1 hr; type: cell-based; settings: Human immunodeficiency virus 1, 3B, MT4, 1 h
Outline: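 Recombinant HIV-1 RT assayed with a kit ELISA. Enzyme, reconstituted template and nucleotides (DIG-dUTP, biotin-dUTP, dTTP) were incubated in incubation buffer with or without inhibitor for 1 h at 37 °C. Product was captured on streptavidin plates for 1 h at 37 °C, then anti-DIG-POD was added for 1 h at 37 °C, followed by ABTS. Read at OD405.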

SMILES	CC50 at 120 h [1]	selectivity ratio [2]	selectivity ratio [3]	selectivity ratio [4]	Ratio EC50 [5]	selectivity ratio [6]	EC50 [7]	EC50 [8]	selectivity ratio [9]	selectivity ratio [10]	selectivity ratio [11]	selectivity ratio [12]	Ratio EC50 [13]	Ratio EC50 [14]	IC50 [15]
Cc1cc(C#N)cc(C)c1Oc1nc(NC2CCC(NCc3ccc([N+](=O)[O-])cc3)CC2)nc2ccsc12 (stereo not given)	54400 nM	544	84	79	1.6	≤ 2	100 nM	> 54400 nM	344	35	< 1	5			
Cc1cc(C#N)cc(C)c1Oc1nc(NC2CCN(Cc3ccc(S(N)(=O)=O)cc3)CC2)nc2ccsc12			> 53500	> 78100		> 70000			> 78100	> 67400	> 7350	> 75800	21	2.4	
Cc1cc(/C=C/C#N)cc(C)c1Oc1nc(NC2CCN(Cc3cccnc3)CC2)nc2ccsc12	3860 nM	1200	664	872		637	3.22 nM	> 3860 nM	587	866	308	358	3.4 - 6		
Cc1cc(C#N)cc(C)c1Oc1nc(NC2CCC(NCc3ccc(S(N)(=O)=O)cc3)CC2)nc2ccsc12 (stereo not given)	3690 nM						42.2 nM								4020 nM
Cc1cc(/C=C/C#N)cc(C)c1Oc1nc(NC2CCN(Cc3ccncc3)CC2)nc2ccsc12	4780 nM	1430	322	859		825	3.34 nM	> 4780 nM	560	752	162	148			
Cc1cc(C#N)cc(C)c1Oc1nc(NC2CCC(NCc3cccc(C(F)(F)F)c3)CC2)nc2ccsc12 (stereo not given)	707 nM	4	< 1	< 1		< 1	174 nM	> 707 nM	< 1	< 1	< 1	< 1			
Cc1cc(/C=C/C#N)cc(C)c1Oc1nc(NC2CCN(Cc3cccc(F)c3)CC2)nc2ccsc12	4760 nM	489	84	226		138	9.73 nM	> 4760 nM	150	216	38	30			
Cc1cc(/C=C/C#N)cc(C)c1Oc1nc(NC2CCN(Cc3ccccn3)CC2)nc2ccsc12	3850 nM	1150	144	724		418	3.36 nM	> 3850 nM	517	210	32	92			
Cc1cc(C#N)cc(C)c1Oc1nc(NC2CCN(Cc3ccc(S(N)(=O)=O)cc3)CC2C(=O)O)nc2ccsc12 (stereo not given)	27600 nM	38	11	33		8	723 nM	> 27600 nM	8	17	< 1	9			
Cc1cc(C#N)cc(C)c1Oc1nc(NC2CCC(NCc3ccc(O)cc3)CC2)nc2ccsc12 (stereo not given)	20100 nM	15	< 1	4		< 1	1310 nM	> 20100 nM	5	< 1	< 1	< 1			
COC(=O)c1ccc(CN2CCC(Nc3nc(Oc4c(C)cc(C#N)cc4C)c4ccsc4n3)CC2)cc1	28600 nM	5450	109	982		316	5.26 nM	> 28600 nM	805	214	19	181			
Cc1cc(/C=C/C#N)cc(C)c1Oc1nc(NC2CCN(Cc3ccc(F)cc3)CC2)nc2ccsc12	2580 nM	441	25	405		95	5.86 nM	> 2580 nM	74	181	20	17			
Cc1cc(/C=C/C#N)cc(C)c1Oc1nc(NC2CCN(Cc3cccc(C#N)c3)CC2)nc2ccsc12	2820 nM	639	107	470		105	4.43 nM	> 2830 nM	101	352	24	55			
Cc1cc(/C=C/C#N)cc(C)c1Oc1nc(NC2CCN(Cc3ccc(S(C)(=O)=O)cc3)CC2)nc2ccsc12	1800 nM						2.32 nM								890 nM
Cc1cc(C#N)cc(C)c1Oc1nc(NC2CCC(NCc3ccc(S(C)(=O)=O)cc3)CC2)nc2ccsc12 (stereo not given)	75200 nM	1320	< 1	212	2.4	< 1	57.3 nM	> 75200 nM	556	≤ 1	< 1	≤ 1			
CCOC(=O)C1CN(Cc2ccc(S(N)(=O)=O)cc2)CCC1Nc1nc(Oc2c(C)cc(C#N)cc2C)c2sccc2n1 (stereo not given)	4240 nM	32	3	18		23	134 nM	> 4240 nM	7	11	≤ 5	< 1			
Cc1cc(/C=C/C#N)cc(C)c1Oc1nc(NC2CCN(Cc3cccc(Br)c3)CC2)nc2ccsc12	7950 nM	308	85	269		62	25.8 nM	> 7950 nM	61	279	37	48			
Cc1cc(C#N)cc(C)c1Oc1nc(NC2CCN(Cc3cccc(C(N)=O)c3)CC2)nc2sccc12	> 48700 nM	> 9420	> 1930	> 5490		> 5300	5.17 nM	> 48700 nM	> 5610	> 4630	> 10	> 2870			
Cc1cc(C#N)cc(C)c1Oc1nc(NC2CCN(Cc3ccc(S(N)(=O)=O)cc3)CC2)nc2sccc12	24100 nM	12300	2730	7370		3160	1.97 nM	> 24100 nM	3180	5440	625	3170			420 nM
